Measurements taken from ChEMBL document CHEMBL4513216, “Probing the Open Global Health Chemical Diversity Library for Multistage-Active Starting Points for Next-Generation Antimalarials” (ACS Infect Dis, 2020).

Assay: Toxicity liver stage against HepG2, at 10uM
Format: cell-based
Design: test concentration 10 uM, cell line HepG2-A16-CD81EGFP
Conditions: human, HepG2-A16-CD81EGFP cells; read-out: INHIBITION
In short: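 Uninfected HepG2-A16-CD81EGFP cells, 3 × 10^3 per well, 1536-well, plated on prespotted compound at 10 μM final, parasite-free screening media added to match infected plates; puromycin 10 μM positive, DMSO 0.5% negative; run in parallel with 48 h PbLuc assay at 37 °C, 5% CO2; viability by CellTiter-Glo luminescence, normalized to controls.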

Structure (SMILES) | cytotoxicity at 10 µM
Cc1n[nH]c(C)c1CC(=O)NCCc1ccccc1 | 13.7%
CC(=O)N1CC[C@@]2(O)CCCC[C@H]2[C@@H]1c1ccc2c(c1)OCO2 | 15.4%
COc1ccc(C(=O)NCC(c2cccn2C)N2CCCC2)cc1OC (centres undefined) | 6.86%
N#Cc1cccnc1OC1CCN(C(=O)NCc2ccccc2)CC1 | 1.38%
CS(=O)(=O)N1CCn2c(C(=O)N3CCOCC3)cnc2C1 | -4.63%
COc1cccc(CNC(=O)c2nc3c(o2)CN(S(C)(=O)=O)C3)c1 | 8.65%
COCCN1C(=O)CC[C@@H]2[C@H]1CCN2C(=O)C1CCOCC1 | 9.67%
Cc1nc(-c2cc(C(=O)N3CCN(C)CC3)c3ccccn23)cn1C | 8.73%
Cc1ccc(N2CCO[C@@H]3CN(Cc4cccc(C)n4)CC[C@@H]3C2)nn1 | 7.67%
CC1c2ncc(Cn3cncn3)n2CCN1C(=O)c1ccsc1 (centres undefined) | -0.551%
O=C(c1ccccc1)N1CCC2(CC1)CC(Oc1ccccc1)CO2 (centres undefined) | 16.6%
Cc1ncsc1CN1C[C@H](C(=O)NC2CCCC2)[C@@H]2CCO[C@@H]2C1 | 8.04%
CCc1ccc(NC(=O)C2OC(c3cccs3)=NN2C(C)=O)cc1 (centres undefined) | 4.64%
CCn1nc(C)c2ncnc(N(C)Cc3ccco3)c21 | 8.88%
O=C1N[C@H]2OCCC[C@H]2[C@H](c2ccccc2)N1 | -0.675%
O=C(c1cnc(C2CC2)nc1)N1CCCC(c2nccs2)C1 (centres undefined) | 4.53%
CNc1cncc(C2CCCN2c2cc(C)ncn2)n1 (centres undefined) | -23.3%
Cc1nnsc1C(=O)N1CCCC(n2nnc3cc(F)ccc32)C1 (centres undefined) | 3.49%
CS(=O)(=O)CCSc1nnc(Cc2ccccc2F)o1 | 0.313%
CCC(NC(=O)c1cccc(N2CCCC2=O)c1)c1ccc(OC)cc1 (centres undefined) | -62.3%
CNC(=O)Cc1ccc(NC(=O)NCc2nc(C)sc2C)cc1 | -4.36%
Cc1cc(N(C)C)nc(N2CCn3c(nnc3C(C)C)C2)n1 | 19%

Structure (SMILES) | cytotoxicity at 10 µM
CN(C)C(=O)c1cccc(NC(=O)c2cnn(C)c2)c1 | -1.96%
CNC(=O)C1CCCCN1C(=O)CCn1cnc2sccc2c1=O (centres undefined) | -7.18%
COc1ccsc1C(=O)NC1CCN(c2ccc(C#N)cc2)CC1 | -1.03%
CCC(O)CN(Cc1ccccc1)S(=O)(=O)c1cnc(C)s1 (centres undefined) | -42.5%
COc1cc(C2(C(=O)N3CCN(CC(C)(C)O)CC3)CC2)ccc1C | -0.0264%
CS(=O)(=O)CCN1CCC(Nc2c(Cl)cccc2C#N)CC1 | 2.22%
CC(CS(C)(=O)=O)N(C(=O)c1ccc(Cl)s1)C1CC1 (centres undefined) | 1.51%
Cc1cc(C)n(-c2cncc(N3CCN(C(=O)CN(C)C)CC3)n2)n1 | -2.09%
CC(C)(C)c1cc(NC(=O)C2CCCO2)n(-c2ccccn2)n1 (centres undefined) | -1.26%
N#Cc1ccc(CNC(=O)NC2CCN(CC(F)(F)F)C2)cc1 (centres undefined) | 7.06%
Cc1ccn(-c2ccccc2NCc2cscn2)n1 | 13.2%
CNc1nc(CNC(=O)Nc2cccc(COCCOC(C)C)c2)cs1 | 8.77%
CCc1nccn1C1CCCN(C(=O)c2ccn(-c3ccccc3)n2)C1 (centres undefined) | 5.84%
COc1cc(F)c(NC(=O)N(C)Cc2cc(C)on2)cc1F | -4.25%
O=C(N1CCC(Oc2ccncc2)C1)C1(c2ccc(F)cc2)CC1 (centres undefined) | -8.55%
Cc1nc(C2CCCN2Cc2cc(Cl)c3c(c2)OCCCO3)no1 (centres undefined) | 10.3%
CS(=O)(=O)c1ccccc1NCc1ccc(Cn2ccnc2)cc1 | 1.67%
CC(C)CS(=O)(=O)CC(=O)NC(C)(C)c1cccc(F)c1 | -1.12%
CN(c1ncnc2ccccc12)C1CCCN(c2cccnn2)C1 (centres undefined) | 19.5%
Cc1nccn1-c1ccc(C(C)Nc2cnn(C)c(=O)c2Cl)cc1 (centres undefined) | 18.7%
CCCc1noc(CCC(=O)Nc2cc(C(F)(F)F)c[nH]c2=O)n1 | -7.21%
Cc1cnn(C2CN(CC(=O)N(C)Cc3cccs3)C2)c1 | -16.1%

Structure (SMILES) | cytotoxicity at 10 µM
CN(Cc1ccc([S+](C)[O-])cc1)c1ccc(C(F)(F)F)cn1 (centres undefined) | -1.32%
Cc1cc(=O)[nH]cc1C(=O)N1Cc2ccccc2N(C)CC1C (centres undefined) | 0.305%
Cc1ccc(CNC(c2ccc(F)cc2)c2nccn2C)o1 (centres undefined) | 0.841%
Cc1cc(C)cc(NC(=O)N(CCC#N)CCCN(C)C)c1 | -49.3%
Cc1ccc(OCCC(=O)N(C)CC(=O)Nc2cc(C)on2)c(C)c1 | -16.9%
CCc1c(C)nc2ccccc2c1N1CCC(C(=O)NC)CC1 | 3.85%
CC(=O)NC1CCCN(C(=O)Nc2nnc(C(C)C)s2)C1 (centres undefined) | 12.6%
Cc1cc(C(=O)NS(C)(=O)=O)ccc1I | 6.85%
O=C(NC[C@@H]1C[C@@H]2CN(C(=O)CO)C[C@H]2O1)c1ccsc1 | -96.5%
Cn1cc(CN2C[C@H]3CCC[C@@]3(COc3cccnc3)C2)cn1 | -107%
CCN(CC)c1ncnc2c1CCN(c1ccc(C)nn1)CC2 | -108%
Cn1cccc1C(=O)N1CCn2cc(CN3CCCC3)nc2C1 | -72.3%
CN(C)CCCN(C)C1CCN(c2cccc(-c3cscn3)c2)CC1 | -5%
Cc1nc(C(C)Nc2nc3c(s2)c(C)nn3C)n[nH]1 (centres undefined) | 10.2%
NCCO[C@H]1C[C@@H](O)C12CCN(Cc1c(F)cccc1F)CC2 | -20%
CCCc1cnc(C)nc1N1CCC(Cc2cccc(C(N)=O)c2)C1 (centres undefined) | 3.52%
O=C(NCCC1=CCCCC1)c1cc(-c2ccc(O)cc2)n[nH]1 | 38.8%
CCC[C@H]1CN(S(=O)(=O)c2ccc(CC)s2)C[C@@H]1N | 4.69%
CC(NC(=O)C1CCCC1)c1nncn1C(C)C (centres undefined) | 6.89%
COc1cc(C(=O)N2CCC3(CC2)Nc2ccccc2NC3=O)ccn1 | 0.701%
CNC(=O)CC1COCCN1C(=O)C1(c2ccc(Cl)cc2)CCC1 (centres undefined) | 5.33%
CCn1c(C2CCNCC2)nn(Cc2ccc(C(=O)NC)o2)c1=O | 6.8%

Structure (SMILES) | cytotoxicity at 10 µM
CN(Cc1c[nH]nc1-c1ccc(F)cc1F)Cc1nccn1C | 2.5%
CC(C)Cc1cc(CNC(=O)c2cccc3c2OCC3)no1 | -47.9%
CCc1cc(NC2CCS(=O)(=O)C2)nc(N2CCCCC2)n1 (centres undefined) | -3.15%
Cc1ccc(C(=O)N2CCCn3nc(CCC(=O)O)cc3C2)cc1Cl | -3.49%
Cc1ccc(C(=O)N[C@H]2CN(CCO)C[C@@H]2C2CC2)cc1Cl | 6.93%
O[C@H]1[C@H](NCCSc2ccccn2)c2ccccc2C12CCNCC2 | -13.4%
CC(=O)N[C@@H]1Cc2ccccc2[C@H]1Nc1nnc(C2CC2)o1 | -47.1%
Cc1cc(C(=O)N2CCN(Cc3ccco3)C(CCO)C2)cc(=O)[nH]1 (centres undefined) | -1.5%
COc1ccc(-n2nc(C3CC3)nc2CCn2cnnn2)cc1 | -2.88%
COC(=O)[C@H](CSC)Nc1nc(C2CCCC2)nc2c1cnn2C | -52.6%
Cc1ccc(CS(=O)(=O)NCc2ccco2)cc1 | -2.11%
O=S(=O)(Cc1ccc(F)cc1)NCc1ccco1 | 14.1%
CCc1nccn1C1CCCN(C(=O)c2ccc3c(c2)OCCO3)C1 (centres undefined) | -11.8%
CC(C)CC(=O)Nc1cccc(CNCc2cccs2)c1 | 0.25%
CC1CCN(CCCNC(=O)NC(C)c2nncn2C)CC1 (centres undefined) | -11.6%
CCOc1ncccc1CNC(=O)NC1CCOc2ccccc21 (centres undefined) | -9.65%
COc1ccc(C(=O)N2CCCC(n3nc(C)nc3C)C2)c(OC)c1 (centres undefined) | -18.2%
CC(C)c1n[nH]c(C2CN(C(=O)c3cc4c(s3)CCC4)CCO2)n1 (centres undefined) | -11%
COc1ccc(C)cc1C(=O)NC(CC(=O)O)c1cccs1 (centres undefined) | -16.3%
O=C(NCC(F)(F)F)C1CSCN1S(=O)(=O)c1ccccc1F (centres undefined) | -16.3%
CCc1cnc(CN(C)C2CCN(CCn3cc(C#N)cn3)C2)o1 (centres undefined) | -8.99%
Cn1cnc2c1CCN(Cc1nc(Cc3ccccc3)no1)C2 | -7.99%

Structure (SMILES) | cytotoxicity at 10 µM
Cc1ccc(C(C)N(C)Cc2nc3c(cnn3C)c(=O)[nH]2)cc1 (centres undefined) | -3.91%
Cn1cnc2c1CCN(Cc1nc(-c3ccsc3)no1)C2 | -3.29%
COc1ccc(CNCc2ccc(N3CCCCC3)nc2)cc1OC | 1.92%
COC(=O)c1ccc(S(=O)(=O)NCc2cccnc2N(C)C)cc1 | 9.3%
CS(=O)(=O)c1ccccc1C(=O)NCCCN1CCc2ccccc2C1 | 1.01%
Cc1ccc(-c2nc(CN3CCN(S(=O)(=O)N(C)C)CC3)cs2)o1 | 6.81%
Cc1cc(C)n(CC2CCCN2C(=O)c2ccc3c(c2)OCO3)n1 (centres undefined) | -9.31%
CN1CCN(C(=O)[C@H]2CC[C@@H]3[C@@H](CCN3Cc3ccsc3)O2)CC1 | 1.07%
CCCN1CCC(c2nc3ccc(NCc4cccnc4)cn3n2)CC1 | -121%
CC(CCc1ccccc1)NC(=O)CNCCCN(C)C (centres undefined) | -3.83%
Cn1cc(CN2C[C@@H]3COC[C@]3(CNC(=O)c3ccco3)C2)cn1 | -73.1%
COCC(=O)N1CCOC2(CCCN(c3cnccn3)C2)C1 (centres undefined) | 7.83%
Cc1ccc(C(=O)N2CCC3(CC2)CCN(Cc2ccccn2)C3=O)o1 | 2.49%
O=S(=O)(N1CCCC1)N1CC[C@H](c2ccccc2)[C@H]2NCCCC[C@H]21 | -25.1%
COc1ccc(OCCc2sc(C3(O)CCCNCC3)nc2C)cc1 (centres undefined) | -14.9%
CS(=O)(=O)NCc1cc(=O)n2c(n1)CN(Cc1ccco1)CCC2 | 7.25%
O=C(c1c[nH]cn1)N1CCC(F)(F)C2(CCN(c3cnccn3)C2)C1 (centres undefined) | 8.19%
COCCN1CCC2(COCc3cnc(N4CCOCC4)nc32)C1 (centres undefined) | 11.6%
O=C1NC2(CCN(CC3CC3)CC2)CC1c1ccccc1 (centres undefined) | -7.64%
O=C(NCCc1cccs1)[C@]12COC[C@H]1CN(c1ncccn1)C2 | -109%
Cc1nc(COCc2cnc3n2CCN(C)C3C)cs1 (centres undefined) | 6.01%
